# Data reported in ChEMBL document CHEMBL1629441, “Synthesis, in vitro and in vivo biological evaluation, and comprehensive understanding of structure-activity relationships of dipeptidyl boronic acid proteasome inhibitors constructed from β-amino acids” (J Med Chem, 2010).
# Columns and labels:
# [1] = Inhibition of human 20S proteasome chymotrypsin-like activity by fluorimetric assay
# In short: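 Human 20S proteasome preincubated with test compound, then Suc-Leu-Leu-Val-Tyr-AMC hydrolysis monitored 1 h at 37 °C by fluorescence (excitation 360 nm, 465 nm). Buffer pH 7.5: 20 mM Tris, 1 mM DTT, 10% glycerol, 0.02% (w/v) SDS; DMSO 3% (v/v) final. IC50 from five concentrations, each in duplicate; bortezomib standard.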
# SK-OV-3 = assay: Cytotoxicity against human SKOV3 cells after 72 hrs by MTT assay; assay type: functional, cell-based; conditions: SK-OV-3, 72 h
# In short: (§1)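 MTT growth assay: 3000 cells per well seeded, after 24 h exposed to 10 drug concentrations for 72 h, then MTT (5 mg/mL stock) 4 h at 37 °C. Formazan dissolved in DMSO, absorbance at 540 nm. Points in triplicate; IC50 is mean of at least three independent determinations. Cells grown at 37 °C, 5% CO2 with FBS.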
# [2] = Mean residence time (0-t) in Sprague-Dawley rat at 1 mg/kg, iv; assay type: ADME, organism-based; parameters: dose 1 mg/kg, route intravenous; conditions: in vivo
# In short: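 Male SD rats given single 1.0 mg/kg iv bolus of solution (0.5 mg/mL) in 1% ethanol, 1% Tween80, 98% buffered saline. Heparinized blood samples (n = 4) centrifuged 4000 rpm, 5 min, 4 °C; plasma concentrations used to derive PK parameters.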
# SW480 = assay: Cytotoxicity against human SW480 cells after 72 hrs by MTT assay; assay type: functional, cell-based; conditions: SW480, 72 h; in short: as §1
# A549 = assay: Cytotoxicity against human A549 cells after 72 hrs by MTT assay; assay type: functional, cell-based; conditions: A549, 72 h; in short: as §1
# Rattus norvegicus [3] = assay: Toxicity in Sprague-Dawley rat assessed as incidence of mortality at 1 mg/kg, iv after 10 hrs; assay type: organism-based; parameters: dose 1 mg/kg, route intravenous; conditions: in vivo
# In short: (§2)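 Male SD rats dosed once at 1.0 mg/kg, iv bolus or intragastric, during the PK study. Dosing solution 0.5 mg/mL in 1% ethanol, 1% Tween80, 98% buffered saline. Animals observed for death and toxic reactions over 10 h. n = 4 per PK group.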
# [4] = Cytotoxicity against human RPMI18226 cells after 72 hrs by MTT assay; assay type: functional, cell-based; conditions: RPMI18226, 72 h; in short: as §1
# PC-3 = assay: Cytotoxicity against human PC3 cells after 72 hrs by MTT assay; assay type: functional, cell-based; conditions: PC-3, 72 h; in short: as §1
# HepG2 = assay: Cytotoxicity against human HepG2 cells after 72 hrs by MTT assay; assay type: functional, cell-based; conditions: HepG2, 72 h; in short: as §1
# Rattus norvegicus [5] = assay: Toxicity in Sprague-Dawley rat assessed as incidence of mortality at 1 mg/kg, ig after 10 hrs; assay type: organism-based; parameters: dose 1 mg/kg, route intragastric; conditions: in vivo, po; in short: as §2
# [6] = Mean residence time (0-t) in Sprague-Dawley rat at 1 mg/kg, ig; assay type: ADME, organism-based; parameters: dose 1 mg/kg, route intragastric; conditions: in vivo, po
# In short: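 Male SD rats dosed intragastrically at 1.0 mg/kg from 0.5 mg/mL solution in 1% ethanol, 1% Tween80, 98% buffered saline. Heparinized blood (n = 4) centrifuged 4000 rpm, 5 min, 4 °C; plasma lower limit of detection 5 ng/mL.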
# HL-60 = assay: Cytotoxicity against human HL60 cells after 72 hrs by MTT assay; assay type: functional, cell-based; conditions: HL-60, 72 h; in short: as §1
# BXPC-3 = assay: Cytotoxicity against human BxPC3 cells after 72 hrs by MTT assay; assay type: functional, cell-based; conditions: BXPC-3, 72 h; in short: as §1
IC50 ([1]; read-out: IC50),Structure (SMILES),also measured
269 nM,CC(C)C[C@H](NC(=O)CC(NC(=O)c1cnccn1)c1cccc(F)c1)B(O)O (some centres not stated),–
33.1 nM,CC(C)C[C@H](NC(=O)CC(NC(=O)C1CCCCC1)c1cccc(F)c1)B(O)O (some centres not stated),–
38.9 nM,CC(C)C[C@H](NC(=O)CC(NC(=O)c1ccccc1)c1ccccc1F)B(O)O (some centres not stated),–
19 nM,CC(C)C[C@H](NC(=O)CC(NC(=O)c1ccccc1)c1cccc(F)c1)B(O)O (some centres not stated),–
34.6 nM,CC(C)C[C@H](NC(=O)CC(NC(=O)c1ccccc1)c1ccc(F)cc1)B(O)O (some centres not stated),–
89.1 nM,CC(C)C[C@H](NC(=O)CC(NC(=O)c1ccccc1)c1ccccc1Cl)B(O)O (some centres not stated),–
224 nM,COc1ccccc1C(CC(=O)N[C@@H](CC(C)C)B(O)O)NC(=O)c1ccccc1 (some centres not stated),–
35.4 nM,CC(C)C[C@H](NC(=O)CC(NC(=O)c1ccccc1)c1ccc([N+](=O)[O-])cc1)B(O)O (some centres not stated),–
1250 nM,Cc1ccccc1C(CC(=O)N[C@@H](CC(C)C)B(O)O)NC(=O)c1ccccc1 (some centres not stated),–
1100 nM,CC(C)C[C@H](NC(=O)CC(NC(=O)c1cccnc1)c1ccccc1F)B(O)O (some centres not stated),–
19 nM,COc1cccc(C(CC(=O)N[C@@H](CC(C)C)B(O)O)NC(=O)c2cccnc2)c1 (some centres not stated),–
7300 nM,CC(C)C[C@H](NC(=O)CC(NC(=O)c1cccnc1)c1ccc([N+](=O)[O-])cc1)B(O)O (some centres not stated),–
1250 nM,Cc1ccccc1C(CC(=O)N[C@@H](CC(C)C)B(O)O)NC(=O)c1cccnc1 (some centres not stated),–
50.1 nM,Cc1cccc(C(CC(=O)N[C@@H](CC(C)C)B(O)O)NC(=O)c2cccnc2)c1 (some centres not stated),–
1250 nM,CCCC[C@H](NC(=O)CC(NC(=O)c1ccccc1)c1cccc(F)c1)B(O)O (some centres not stated),–
1620 nM,O=C(CC(NC(=O)c1ccccc1)c1cccc(Cl)c1)N[C@@H](Cc1ccccc1)B(O)O (some centres not stated),–
131 nM,O=C(CC(NC(=O)c1ccccc1)c1cccc(F)c1)N[C@@H](Cc1cccc(F)c1)B(O)O (some centres not stated),–
501 nM,Cc1ccc(C[C@H](NC(=O)CC(NC(=O)c2ccccc2)c2cccc(F)c2)B(O)O)cc1 (some centres not stated),–
316 nM,CCCC[C@H](NC(=O)CC(NC(=O)c1ccccc1)c1cccc(Cl)c1)B(O)O (some centres not stated),–
371 nM,O=C(CC(NC(=O)c1ccccc1)c1cccc(Cl)c1)N[C@@H](Cc1ccccc1F)B(O)O (some centres not stated),–
1150 nM,Cc1ccc(C[C@H](NC(=O)CC(NC(=O)c2ccccc2)c2cccc(Cl)c2)B(O)O)cc1 (some centres not stated),–
194 nM,O=C(CC(NC(=O)c1ccccc1)c1cccc(Cl)c1)N[C@@H](Cc1ccc(F)cc1)B(O)O (some centres not stated),–
1090 nM,COc1cccc(C(CC(=O)N[C@@H](Cc2ccccc2)B(O)O)NC(=O)c2cccnc2)c1 (some centres not stated),–
602 nM,COc1cccc(C(CC(=O)N[C@@H](Cc2ccccc2F)B(O)O)NC(=O)c2cccnc2)c1 (some centres not stated),–
97.7 nM,CC(C)C[C@H](NC(=O)CC(NC(=O)c1cnccn1)c1cccc(Cl)c1)B(O)O (some centres not stated),–
117 nM,CC(C)C[C@H](NC(=O)CC(NC(=O)c1ccc2ccccc2c1)c1cccc(Cl)c1)B(O)O (some centres not stated),–
21.8 nM,CC(C)C[C@H](NC(=O)CC(NC(=O)[C@H]1CCCc2ccccc21)c1cccc(Cl)c1)B(O)O (some centres not stated),–
190 nM,CC(C)C[C@H](NC(=O)CC(NC(=O)c1cccc2c1CCCC2)c1cccc(Cl)c1)B(O)O (some centres not stated),–
26.3 nM,Cc1ccc(C(CC(=O)N[C@@H](CC(C)C)B(O)O)NC(=O)c2ccccc2)cc1 (some centres not stated),–
32.8 nM,COc1ccc(C(CC(=O)N[C@@H](CC(C)C)B(O)O)NC(=O)c2ccccc2)cc1 (some centres not stated),–

# Second part, the compound before the results:
Structure (SMILES),IC50 ([1]; read-out: IC50),also measured
CC(C)C[C@H](NC(=O)CC(NC(=O)C(=O)OC(C)(C)C)c1cccc(Cl)c1)B(O)O (some centres not stated),–,IC50 [1]: Not Active
CC(C)C[C@H](NC(=O)CC(NC(=O)C(=O)OC(C)(C)C)c1cccc(F)c1)B(O)O (some centres not stated),–,IC50 [1]: Not Active
COc1cccc(C(CC(=O)N[C@@H](CC(C)C)B(O)O)NC(=O)C(=O)OC(C)(C)C)c1 (some centres not stated),–,IC50 [1]: Not Active
CC(C)C[C@H](NC(=O)CC(NC(=O)c1ccccc1)c1cccc(Cl)c1)B(O)O (some centres not stated),16.5 nM,–
COc1cccc(C(CC(=O)N[C@@H](CC(C)C)B(O)O)NC(=O)c2ccccc2)c1 (some centres not stated),46.7 nM,–
CC(C)C[C@H](NC(=O)CC(NC(=O)c1ccccc1)c1ccccc1[N+](=O)[O-])B(O)O (some centres not stated),–,IC50 [1]: Not Active
CC(C)C[C@H](NC(=O)CC(NC(=O)c1ccccc1)c1cccc([N+](=O)[O-])c1)B(O)O (some centres not stated),42.6 nM,–
Cc1cccc(C(CC(=O)N[C@@H](CC(C)C)B(O)O)NC(=O)c2ccccc2)c1 (some centres not stated),50.1 nM,–
CC(C)C[C@H](NC(=O)CC(NC(=O)c1cccnc1)c1cccc(F)c1)B(O)O (some centres not stated),–,IC50 [1]: Not Active
CC(C)C[C@H](NC(=O)CC(NC(=O)c1cccnc1)c1ccc(F)cc1)B(O)O (some centres not stated),590 nM,–
CC(C)C[C@H](NC(=O)CC(NC(=O)c1cccnc1)c1ccccc1Cl)B(O)O (some centres not stated),–,IC50 [1]: Not Active
CC(C)C[C@H](NC(=O)CC(NC(=O)c1cccnc1)c1cccc(Cl)c1)B(O)O (some centres not stated),22.9 nM,–
COc1ccccc1C(CC(=O)N[C@@H](CC(C)C)B(O)O)NC(=O)c1cccnc1 (some centres not stated),87 nM,–
CC(C)C[C@H](NC(=O)CC(NC(=O)c1cccnc1)c1ccccc1[N+](=O)[O-])B(O)O (some centres not stated),–,IC50 [1]: Not Active
CC(C)C[C@H](NC(=O)CC(NC(=O)c1cccnc1)c1cccc([N+](=O)[O-])c1)B(O)O (some centres not stated),26.9 nM,–
O=C(CC(NC(=O)c1ccccc1)c1cccc(F)c1)N[C@@H](Cc1ccccc1)B(O)O (some centres not stated),1200 nM,–
Cc1ccccc1C[C@H](NC(=O)CC(NC(=O)c1ccccc1)c1cccc(F)c1)B(O)O (some centres not stated),–,IC50 [1]: Not Active
O=C(CC(NC(=O)c1ccccc1)c1cccc(F)c1)N[C@@H](Cc1ccccc1F)B(O)O (some centres not stated),301 nM,–
Cc1cccc(C[C@H](NC(=O)CC(NC(=O)c2ccccc2)c2cccc(F)c2)B(O)O)c1 (some centres not stated),120 nM,–
O=C(CC(NC(=O)c1ccccc1)c1cccc(F)c1)N[C@@H](Cc1ccc(F)cc1)B(O)O (some centres not stated),75.8 nM,–

Structure (SMILES),IC50 ([1]; read-out: IC50),also measured
O=C(CC(NC(=O)c1ccccc1)c1cccc(F)c1)N[C@@H](CC1CCCCC1)B(O)O (some centres not stated),–,IC50 [1]: Not Active
Cc1ccccc1C[C@H](NC(=O)CC(NC(=O)c1ccccc1)c1cccc(Cl)c1)B(O)O (some centres not stated),–,IC50 [1]: Not Active
Cc1cccc(C[C@H](NC(=O)CC(NC(=O)c2ccccc2)c2cccc(Cl)c2)B(O)O)c1 (some centres not stated),–,IC50 [1]: Not Active
O=C(CC(NC(=O)c1ccccc1)c1cccc(Cl)c1)N[C@@H](Cc1cccc(F)c1)B(O)O (some centres not stated),–,IC50 [1]: Not Active
O=C(CC(NC(=O)c1ccccc1)c1cccc(Cl)c1)N[C@@H](CC1CCCCC1)B(O)O (some centres not stated),–,IC50 [1]: Not Active
O=C(CC(NC(=O)c1cccnc1)c1cccc(Cl)c1)N[C@@H](CC1CCCCC1)B(O)O (some centres not stated),–,IC50 [1]: Not Active
CCCC[C@H](NC(=O)CC(NC(=O)c1cccnc1)c1cccc(OC)c1)B(O)O (some centres not stated),1480 nM,–
COc1cccc(C(CC(=O)N[C@@H](Cc2ccccc2C)B(O)O)NC(=O)c2cccnc2)c1 (some centres not stated),–,IC50 [1]: Not Active
COc1cccc(C(CC(=O)N[C@@H](Cc2cccc(C)c2)B(O)O)NC(=O)c2cccnc2)c1 (some centres not stated),1770 nM,–
COc1cccc(C(CC(=O)N[C@@H](Cc2cccc(F)c2)B(O)O)NC(=O)c2cccnc2)c1 (some centres not stated),89.1 nM,–
COc1cccc(C(CC(=O)N[C@@H](Cc2ccc(C)cc2)B(O)O)NC(=O)c2cccnc2)c1 (some centres not stated),930 nM,–
COc1cccc(C(CC(=O)N[C@@H](Cc2ccc(F)cc2)B(O)O)NC(=O)c2cccnc2)c1 (some centres not stated),63 nM,–
CC(=O)NC(CC(=O)N[C@@H](CC(C)C)B(O)O)c1cccc(Cl)c1 (some centres not stated),–,IC50 [1]: Not Active
COc1cccc(C(CC(=O)N[C@@H](CC(C)C)B(O)O)NC(C)=O)c1 (some centres not stated),–,IC50 [1]: Not Active
COc1cccc(C(CC(=O)N[C@@H](CC(C)C)B(O)O)NC(=O)[C@H]2CCCc3ccccc32)c1 (some centres not stated),28.1 nM,–
COc1cccc(C(CC(=O)N[C@@H](CC(C)C)B(O)O)NC(=O)c2cccc3c2CCCC3)c1 (some centres not stated),158 nM,–
CC(=O)NC(CC(=O)N[C@@H](CC(C)C)B(O)O)c1cccc(F)c1 (some centres not stated),–,IC50 [1]: Not Active
CC(C)C[C@H](NC(=O)CC(NC(=O)c1ccccc1)c1ccccc1)B(O)O (some centres not stated),39.8 nM,–
CC(C)C[C@H](NC(=O)CC(NC(=O)c1ccccc1)c1ccc(Cl)cc1)B(O)O (some centres not stated),20.8 nM,–
CC(C)C[C@H](NC(=O)[C@H](Cc1ccccc1)NC(=O)c1cnccn1)B(O)O [BORTEZOMIB],1.54 nM,IC50 (SK-OV-3): 66.8 nM; MRT last [2]: 1.4 h; IC50 (SW480): 12.3 nM; IC50 (A549): 13.9 nM; Activity (Rattus norvegicus [3]): Toxic; IC50 [4]: 3.5 nM; IC50 (PC-3): 8.3 nM; IC50 (HepG2): 25.2 nM; Activity (Rattus norvegicus [5]): Toxic; MRT last [6]: 7.69 h; IC50 (HL-60): 3.5 nM; IC50 (BXPC-3): 19.4 nM
